pIC50: −log10 of the molar value. The source made the active and inactive calls. The rule behind the calls is not given here.
Key:
MDA-MB-468 [1] = assay: Antiproliferative activity against human MDA-MB-468 cells assessed as cell viability incubated for 96 hrs by MTT assay; assay type: functional, cell-based; conditions: MDA-MB-468, 96 h
Summary of the method: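 Adherent cells (2000/well) attached overnight, then exposed to compounds at 0.14–100 µM for 96 h in DMEM with 10% FBS. MTT at 0.5 mg/mL for 4 h in the dark, formazan dissolved in DMSO, absorbance at 570 nm. Compounds were freshly prepared in DMSO, with DMSO below 1%.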

P493-6 [2] = assay: Antiproliferative activity against tetracycline-treated human P493-6 cells expressing MYC assessed as inhibition of cell proliferation at 25 uM incubated for 96 hrs by cell titer glo assay; assay type: functional, cell-based
Summary of the method: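 P493-6 cells, either untreated (high MYC) or MYC-off after 0.1 µg/mL tetracycline for 72 h, were exposed to 25 µM for 96 h. Read-out was % survival by CellTiter-Glo luminescence. Mean ± SD, n = 6, unpaired t-test.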

[3] = target: c-Myc/c-Max (Homo sapiens) (UniProt P01106+P61244); assay: Disruption of MYC-MAX heterodimerization in human MDA-MB-468 cells incubated for 12 hrs; assay type: cell-based
Summary of the method: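 Cells were given 25 µM or DMSO for 0, 3, 5 and 12 h. Cytoplasmic and nuclear lysate fractions were pooled. 2 mg protein was immunoprecipitated with MYC antibody overnight, then protein A/G beads for 4 h at 4 °C. Bound MAX was detected by western blot and quantified relative to MYC; MAX input was also measured.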

MDA-MB-468 [4] = assay: Downregulation of MYC level in human MDA-MB-468 cells at 50 uM incubated for 24 hrs in presence of MG132 by Western blot analysis; assay type: functional, cell-based; conditions: in the assay text read “Stabilization of MYC protein level” for “Downregulation of MYC level”
Summary of the method: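 MDA-MB-468 cells were pretreated with 30 µM MG132 for 1 h, then exposed to graded concentrations or DMSO for 24 h. MYC was read by western blot.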

MDA-MB-468 [5] = assay: Downregulation of MYC level in human MDA-MB-468 cells at 25 uM by Western blot analysis; assay type: functional, cell-based; conditions: time 9-24 hrs
Summary of the method: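 MDA-MB-468 cells were exposed to 25 µM over a time course of up to 24 h. MYC and FBXW7 were read by western blot.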

MDA-MB-468 [6] = assay: Downregulation of CCNA2 mRNA expression in human MDA-MB-468 cells at 25 uM incubated for 12 hrs by qRT-PCR analysis; assay type: functional, cell-based
Summary of the method: (§1)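 Cells (500,000/well) were cultured with or without 25 µM for the indicated time. Total RNA was extracted with TRIzol and reverse-transcribed. qPCR used SYBR green with target-gene primers, reported as ΔΔCT.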

MDA-MB-468 [7] = assay: Downregulation of CDK1 mRNA expression in human MDA-MB-468 cells at 25 uM incubated for 12 hrs by qRT-PCR analysis; assay type: functional, cell-based; summary of the method: as §1
MDA-MB-468 [8] = assay: Downregulation of CDC25A mRNA expression in human MDA-MB-468 cells at 25 uM incubated for 12 hrs by qRT-PCR analysis; assay type: functional, cell-based; summary of the method: as §1
MDA-MB-468 [9] = assay: Downregulation of CDC25C mRNA expression in human MDA-MB-468 cells at 25 uM incubated for 12 hrs by qRT-PCR analysis; assay type: functional, cell-based; summary of the method: as §1
MDA-MB-468 [10] = assay: Downregulation of E2F1 mRNA expression in human MDA-MB-468 cells at 25 uM incubated for 12 hrs by qRT-PCR analysis; assay type: functional, cell-based; summary of the method: as §1
P493-6 [11] = assay: Downregulation of CDK2 mRNA expression in human P493-6 cells at 25 uM incubated for 12 hrs by qRT-PCR analysis; assay type: functional, cell-based; summary of the method: as §1
P493-6 [12] = assay: Downregulation of CDK1 mRNA expression in human P493-6 cells at 25 uM incubated for 12 hrs by qRT-PCR analysis; assay type: functional, cell-based; summary of the method: as §1
MDA-MB-468 [13] = assay: Downregulation of CDK1 mRNA expression in human MDA-MB-468 cells at 25 uM incubated at 48 hrs by qRT-PCR analysis; assay type: functional, cell-based; summary of the method: as §1
MDA-MB-468 [14] = assay: Downregulation of E2F1 mRNA expression in human MDA-MB-468 cells at 25 uM incubated at 48 hrs by qRT-PCR analysis; assay type: functional, cell-based; summary of the method: as §1
MDA-MB-468 [15] = assay: Downregulation of E2F2 mRNA expression in human MDA-MB-468 cells at 25 uM incubated at 48 hrs by qRT-PCR analysis; assay type: functional, cell-based; summary of the method: as §1
[16] = Induction of apoptosis in human P493-6 cells assessed as viable cells at 25 uM incubated for 24 hrs by Annexin V/PI staining based flow cytometry analysis (reference value: 90.8%); assay type: functional; conditions: read-out: Activity
[17] = Induction of apoptosis in human P493-6 cells assessed as late apoptotic cells at 25 uM incubated for 24 hrs by Annexin V/PI staining based flow cytometry analysis (reference value: 6.52 %); assay type: functional
[18] = Induction of apoptosis in human P493-6 cells assessed as necrotic cells at 50 uM incubated for 24 hrs by Annexin V/PI staining based flow cytometry analysis (reference value: 0.11 %); assay type: functional
MDA-MB-468 [19] = assay: Antitumor activity against human MDA-MB-468 cells xenografted in mouse assessed as tumor growth inhibition at 10 mg/kg, po measured at 14 to 26 days by elliptical measurement method based caliper analysis; assay type: functional, organism-based; conditions: time 14-26 day
[20] = Toxicity in mouse implanted with human MDA-MB-468 cells assessed as change in body weight at 10 mg/kg, po; assay type: organism-based; conditions: in vivo
P493-6 [21] = assay: Induction of apoptosis in human P493-6 cells assessed as effect on PARP level at 50 uM incubated for 24 hrs
MDA-MB-468 [22] = assay: Induction of apoptosis in human MDA-MB-468 cells assessed as effect on PARP level at 50 uM incubated for 24 hrs
P493-6 [23] = assay: Induction of apoptosis in human P493-6 cells assessed as effect on caspase-3 level at 50 uM incubated for 24 hrs
P493-6 [24] = assay: Induction of apoptosis in human P493-6 cells assessed as effect on cleaved PARP level at 50 uM incubated for 24 hrs
MDA-MB-468 [25] = assay: Induction of apoptosis in human MDA-MB-468 cells assessed as effect on caspase-3 level at 50 uM incubated for 24 hrs
MDA-MB-468 [26] = assay: Induction of apoptosis in human MDA-MB-468 cells assessed as effect on cleaved PARP level at 50 uM incubated for 24 hrs
[27] = target: Myc proto-oncogene protein (Homo sapiens) (UniProt P01106); assay: Binding affinity to MYC in human P493-6 cells assessed as thermal stabilization by measuring melting temperature at 25 uM measured for 2 hrs by CETSA analysis
[28] = target: Myc proto-oncogene protein (Homo sapiens) (UniProt P01106); assay: Binding affinity to MYC in human P493-6 cells assessed as thermal stabilization by measuring melting temperature at 25 uM measured for 2 hrs by CETSA analysis (reference value: 42 degreeC)

Chain of Myc proto-oncogene protein (Homo sapiens) (P01106 whole entry): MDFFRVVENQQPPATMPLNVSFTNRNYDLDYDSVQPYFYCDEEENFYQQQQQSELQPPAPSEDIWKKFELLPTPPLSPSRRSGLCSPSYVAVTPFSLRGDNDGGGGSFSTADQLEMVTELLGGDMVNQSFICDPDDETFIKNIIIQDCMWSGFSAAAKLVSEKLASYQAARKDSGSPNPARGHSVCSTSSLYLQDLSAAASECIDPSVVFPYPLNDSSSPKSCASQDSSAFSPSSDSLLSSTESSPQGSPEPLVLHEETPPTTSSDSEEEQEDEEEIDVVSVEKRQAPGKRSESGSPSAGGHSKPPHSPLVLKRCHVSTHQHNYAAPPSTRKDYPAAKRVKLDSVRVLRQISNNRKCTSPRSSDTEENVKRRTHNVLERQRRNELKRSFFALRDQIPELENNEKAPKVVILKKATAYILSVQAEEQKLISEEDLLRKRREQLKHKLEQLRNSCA
Chain of c-Myc/c-Max (Homo sapiens) (P01106 whole entry): as above
Chain of c-Myc/c-Max (Homo sapiens) (P61244 2-160 partner limits assumed): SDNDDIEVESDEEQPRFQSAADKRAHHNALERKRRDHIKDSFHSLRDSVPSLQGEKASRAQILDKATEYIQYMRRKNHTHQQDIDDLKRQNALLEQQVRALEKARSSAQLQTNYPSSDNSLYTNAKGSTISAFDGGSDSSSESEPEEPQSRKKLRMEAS

N#Cc1cc2c(-c3ccc(Cl)cc3)nn(-c3ccccc3)c2[nH]c1=O
pIC50 (MDA-MB-468 [1]): 4.87 | Activity (P493-6 [2]): Active | Activity [3]: Active | Activity (MDA-MB-468 [4]): Active | Activity (MDA-MB-468 [5]): Time-dependent-effect | Activity (MDA-MB-468 [6]): Active | Activity (MDA-MB-468 [7]): Active | Activity (MDA-MB-468 [8]): Active | Activity (MDA-MB-468 [9]): Active | Activity (MDA-MB-468 [10]): Active | Activity (P493-6 [11]): Active | Activity (P493-6 [12]): Active | Activity (MDA-MB-468 [13]): Active | Activity (MDA-MB-468 [14]): Active | Activity (MDA-MB-468 [15]): Active | viability at 25 µM [16]: 85.5% | Activity [17]: 11.3% | Activity [18]: 0.11% | TGI (MDA-MB-468 [19]): Active | Activity [20]: Non-toxic | Activity (P493-6 [21]): Active | Activity (MDA-MB-468 [22]): Active | Activity (P493-6 [23]): Active | Activity (P493-6 [24]): Active | Activity (MDA-MB-468 [25]): Active | Activity (MDA-MB-468 [26]): Active | Tm [27]: 35 °C | Tm [28]: 38 °C
